Reference: ChEMBL document CHEMBL1158538, “(-)-Menthylamine derivatives as potent and selective antagonists of transient receptor potential melastatin type-8 (TRPM8) channels” (Bioorg Med Chem Lett, 2010)

Experiments:
[1] = biological target: T1, Transient receptor potential cation channel subfamily M member 8 (Rattus norvegicus, UniProt Q8R455); assay: Antagonist activity at rat TRMP8 receptor expressed in HEK293 cells assessed as icilin-induced calcium elevation; format: functional, cell-based
How it was run: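 HEK-293 cells stably expressing rat TRPM8 received compound 5 min before icilin (0.25 µM). Inhibition of the intracellular Ca2+ elevation was measured. IC50 given as mean ± SEM of N = 3.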

[2] = biological target: T1, Transient receptor potential cation channel subfamily M member 8; assay: Antagonist activity at rat TRMP8 receptor expressed in HEK293 cells assessed as menthol-induced calcium elevation; format: functional, cell-based
How it was run: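 Rat TRPM8-transfected HEK-293 cells were pretreated with compound for 5 min, then challenged with menthol (20 µM). Block of the Ca2+ rise gave IC50 (means ± SEM, N = 3).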

[3] = biological target: T2, Transient receptor potential cation channel subfamily V member 1 (Homo sapiens, UniProt Q8NER1); assay: Agonist activity at human TRPV1 receptor expressed in HEK293 cells assessed as intracellular calcium stimulation relative to inomycin; format: functional, cell-based
How it was run: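 Ca2+ elevation in HEK-293 cells stably expressing human TRPV1, expressed as percent of the ionomycin ([…]) response. Not measurable if below 10%. Mean ± SEM, N = 3.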

[4] = biological target: Transient receptor potential cation channel subfamily A member 1 (Rattus norvegicus, UniProt Q6RI86); assay: Agonist activity at rat TRPA1 receptor expressed in HEK293 cells assessed as intracellular calcium stimulation; format: functional, cell-based
How it was run: (§1)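 Stably transfected HEK-293 lines (human TRPV1 or rat TRPA1) exposed to compound; rise in intracellular Ca2+ recorded. Non-transfected HEK-293 cells served as control. EC50 reported as mean ± SEM, N = 3.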

[5] = biological target: Transient receptor potential cation channel subfamily A member 1 (Rattus norvegicus) (UniProt Q6RI86); assay: Agonist activity at rat TRPA1 receptor expressed in HEK293 cells assessed as intracellular calcium stimulation relative to isothiocyanate; format: functional, cell-based
How it was run: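 Intracellular Ca2+ rise in HEK-293 cells stably transfected with rat TRPA1, given as percent of the response to allyl isothiocyanate (100 µM). Efficacy under 10% scored not measurable. N = 3, mean ± SEM.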

[6] = biological target: T2, Transient receptor potential cation channel subfamily V member 1; assay: Agonist activity at human TRPV1 receptor expressed in HEK293 cells assessed as intracellular calcium stimulation; format: functional, cell-based; how it was run: as §1
LNCaP = assay: Induction of apoptosis in human LNCAP cells assessed as caspase 3/7 release at 1 uM; format: functional
How it was run: (§2)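 Prostate carcinoma cells (LNCaP, high TRPM8; DU-145, negligible TRPM8) were treated at 1 µM. Apoptosis was read as caspase 3/7 release in arbitrary units. Anti-FAS antibody plus camptothecin served as reference. Means ± SD, N = 3 experiments.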

DU-145 = assay: Induction of apoptosis in human DU145 cells assessed as caspase 3/7 release at 1 uM; format: functional; how it was run: as §2

T2 sequence (Q8NER1 whole entry): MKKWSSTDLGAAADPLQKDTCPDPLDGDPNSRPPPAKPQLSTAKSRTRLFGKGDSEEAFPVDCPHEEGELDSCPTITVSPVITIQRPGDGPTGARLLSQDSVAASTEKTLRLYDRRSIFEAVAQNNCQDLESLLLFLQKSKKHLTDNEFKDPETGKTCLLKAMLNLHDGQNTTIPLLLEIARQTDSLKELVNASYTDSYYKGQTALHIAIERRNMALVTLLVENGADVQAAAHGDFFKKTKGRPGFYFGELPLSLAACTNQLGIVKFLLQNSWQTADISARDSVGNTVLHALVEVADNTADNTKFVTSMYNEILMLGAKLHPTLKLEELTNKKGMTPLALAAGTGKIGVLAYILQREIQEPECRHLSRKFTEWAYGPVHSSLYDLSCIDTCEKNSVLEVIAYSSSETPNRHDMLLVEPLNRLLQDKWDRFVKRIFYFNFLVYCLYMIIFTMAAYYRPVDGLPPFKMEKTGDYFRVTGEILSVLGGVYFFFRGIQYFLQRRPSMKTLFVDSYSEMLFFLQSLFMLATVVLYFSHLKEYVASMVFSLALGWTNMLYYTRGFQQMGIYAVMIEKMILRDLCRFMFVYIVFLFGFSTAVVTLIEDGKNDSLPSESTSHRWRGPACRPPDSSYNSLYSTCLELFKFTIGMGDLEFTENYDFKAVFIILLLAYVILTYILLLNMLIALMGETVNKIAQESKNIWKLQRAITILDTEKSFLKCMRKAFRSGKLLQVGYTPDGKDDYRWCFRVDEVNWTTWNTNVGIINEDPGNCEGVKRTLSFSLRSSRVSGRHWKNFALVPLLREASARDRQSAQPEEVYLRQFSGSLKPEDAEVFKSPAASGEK
Sequence of Transient receptor potential cation channel subfamily A member 1 (Q6RI86 whole entry): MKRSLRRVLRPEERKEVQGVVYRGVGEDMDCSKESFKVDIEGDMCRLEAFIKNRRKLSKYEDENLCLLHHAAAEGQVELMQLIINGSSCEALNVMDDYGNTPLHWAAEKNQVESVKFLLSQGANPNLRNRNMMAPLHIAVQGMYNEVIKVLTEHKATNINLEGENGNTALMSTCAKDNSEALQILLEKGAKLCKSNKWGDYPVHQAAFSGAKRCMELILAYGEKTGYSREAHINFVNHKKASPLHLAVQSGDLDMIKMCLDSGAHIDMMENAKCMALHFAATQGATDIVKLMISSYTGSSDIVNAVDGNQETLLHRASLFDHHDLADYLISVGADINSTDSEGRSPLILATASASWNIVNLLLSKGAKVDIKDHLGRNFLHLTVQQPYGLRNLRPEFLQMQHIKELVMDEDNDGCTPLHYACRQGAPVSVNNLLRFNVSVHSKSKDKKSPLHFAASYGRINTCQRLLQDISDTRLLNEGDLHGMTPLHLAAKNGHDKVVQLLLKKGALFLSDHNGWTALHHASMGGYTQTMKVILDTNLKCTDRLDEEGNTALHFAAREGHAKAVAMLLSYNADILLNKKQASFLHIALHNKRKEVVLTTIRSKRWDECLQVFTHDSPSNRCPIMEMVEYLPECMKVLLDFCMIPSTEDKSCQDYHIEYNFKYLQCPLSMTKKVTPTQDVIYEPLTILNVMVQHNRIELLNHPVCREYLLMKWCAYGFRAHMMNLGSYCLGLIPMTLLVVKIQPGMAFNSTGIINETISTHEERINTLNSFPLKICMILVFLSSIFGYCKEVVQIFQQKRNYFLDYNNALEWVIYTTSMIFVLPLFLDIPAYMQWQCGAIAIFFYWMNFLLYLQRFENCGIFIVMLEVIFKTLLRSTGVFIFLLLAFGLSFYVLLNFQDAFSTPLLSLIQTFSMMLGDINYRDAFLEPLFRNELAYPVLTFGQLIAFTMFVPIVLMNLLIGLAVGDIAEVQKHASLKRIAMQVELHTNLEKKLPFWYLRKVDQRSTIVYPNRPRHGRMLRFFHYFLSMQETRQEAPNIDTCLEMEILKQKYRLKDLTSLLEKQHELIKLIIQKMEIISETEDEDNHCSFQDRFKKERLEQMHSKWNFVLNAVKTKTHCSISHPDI
Sequence of Transient receptor potential cation channel subfamily A member 1 (Rattus norvegicus) (Q6RI86 whole entry): as above
T1 sequence (Q8R455 whole entry): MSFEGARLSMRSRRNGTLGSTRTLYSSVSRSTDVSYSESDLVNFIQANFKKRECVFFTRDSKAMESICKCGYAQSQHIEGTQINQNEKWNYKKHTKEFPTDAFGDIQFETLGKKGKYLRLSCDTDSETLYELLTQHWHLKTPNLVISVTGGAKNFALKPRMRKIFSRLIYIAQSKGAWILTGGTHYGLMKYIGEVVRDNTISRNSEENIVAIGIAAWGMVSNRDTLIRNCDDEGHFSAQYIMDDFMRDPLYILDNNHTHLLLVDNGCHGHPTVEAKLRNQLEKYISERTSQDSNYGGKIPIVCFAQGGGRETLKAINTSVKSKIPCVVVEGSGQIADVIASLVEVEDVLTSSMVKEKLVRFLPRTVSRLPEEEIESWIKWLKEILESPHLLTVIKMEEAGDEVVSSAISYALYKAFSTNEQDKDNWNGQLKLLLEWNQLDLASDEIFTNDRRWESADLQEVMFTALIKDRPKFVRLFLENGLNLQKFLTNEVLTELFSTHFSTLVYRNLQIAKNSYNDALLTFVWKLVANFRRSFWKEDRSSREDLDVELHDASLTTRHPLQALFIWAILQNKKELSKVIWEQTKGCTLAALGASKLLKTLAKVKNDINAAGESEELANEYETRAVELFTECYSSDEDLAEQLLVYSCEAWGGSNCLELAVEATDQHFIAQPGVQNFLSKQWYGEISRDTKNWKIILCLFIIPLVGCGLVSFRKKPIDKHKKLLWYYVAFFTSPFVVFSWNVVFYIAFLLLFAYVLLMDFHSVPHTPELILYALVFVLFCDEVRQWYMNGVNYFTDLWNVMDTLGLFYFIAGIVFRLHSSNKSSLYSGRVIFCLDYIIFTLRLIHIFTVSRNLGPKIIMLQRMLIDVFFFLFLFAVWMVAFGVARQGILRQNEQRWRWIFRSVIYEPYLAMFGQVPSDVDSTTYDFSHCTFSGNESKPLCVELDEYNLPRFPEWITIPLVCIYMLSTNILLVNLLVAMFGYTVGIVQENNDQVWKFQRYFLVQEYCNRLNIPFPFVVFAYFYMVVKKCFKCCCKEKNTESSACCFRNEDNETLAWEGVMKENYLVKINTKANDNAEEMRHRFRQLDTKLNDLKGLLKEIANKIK

In the case of CC(C)[C@@H]1CC[C@@H](C)C[C@H]1NC(=O)Oc1ccc(-c2ccccc2)cc1, the IC50 [1] is reported as 7.4 µM, the IC50 [2] is reported as 0.7 µM and the Efficacy [3] is reported as 4.4%. It also gave an EC50 [4] of 6.7 µM and an Efficacy [5] of 87.2%.

Work on CC(C)[C@@H]1CC[C@@H](C)C[C@H]1NC(=O)NC12CC3CC(CC(C3)C1)C2 yielded an IC50 [1] of over 100 µM, an IC50 [2] of over 100 µM and an EC50 [6] of 1 µM. The Efficacy [3] was 24.4%, the EC50 [4] was 11.2 µM and the Efficacy [5] was 159%.

With CC(C)[C@@H]1CC[C@@H](C)C[C@H]1NC(=O)c1ccc(-c2ccccc2)cc1 the IC50 [1] was 0.05 µM, the IC50 [2] was 0.02 µM and the Efficacy [3] was 7.8%. It also gave an EC50 [4] of 4.1 µM, an Efficacy [5] of 34.7% and an Activity (LNCaP) of 58576 a.u. It also gave an Activity (DU-145) of 9770 a.u.

In the case of CC(C)[C@@H]1CC[C@@H](C)C[C@H]1NC(=O)Oc1cccc(-c2ccccc2)c1, the IC50 [1] is reported as 1.5 µM, the IC50 [2] is reported as 0.05 µM and the EC50 [6] is reported as 7.1 µM. It also gave an Efficacy [3] of 50.9%, an EC50 [4] of 31 µM and an Efficacy [5] of 282%.

In the case of CC(C)[C@@H]1CC[C@@H](C)C[C@H]1NC(=O)CCCCCCc1ccccc1, the IC50 [1] is reported as 0.4 µM, the IC50 [2] is reported as 0.4 µM and the Efficacy [3] is reported as 8%. For the same compound, the EC50 [4] was 0.4 µM and the Efficacy [5] was 42.8%.

CC(C)[C@@H]1CC[C@@H](C)C[C@H]1NC(=O)NCCc1c[nH]c2ccc(O)cc12 gave an IC50 [1] of 31 µM, an IC50 [2] of 15.8 µM and an EC50 [6] of 52.2 µM. The Efficacy [3] was 12.7% and the Efficacy [5] was under 10%.

With CCCCCCCC/C=C\CCCCCCCC(=O)N[C@@H]1C[C@H](C)CC[C@H]1C(C)C the IC50 [1] was over 100 µM, the IC50 [2] was 60.6 µM and the Efficacy [3] was 4.4%. For the same compound, the Efficacy [5] was under 10%.

With Cc1ccc(C(=O)N[C@@H]2C[C@H](C)CC[C@H]2C(C)C)cc1 the IC50 [1] was 2.5 µM, the IC50 [2] was 2.2 µM and the Efficacy [3] was 5.4%. The Efficacy [5] was under 10%.

With COc1cc(CNC(=O)N[C@@H]2C[C@H](C)CC[C@H]2C(C)C)ccc1O the IC50 [1] was 19.8 µM, the IC50 [2] was 30.5 µM and the EC50 [6] was 0.23 µM. For the same compound, the Efficacy [3] was 63.2% and the Efficacy [5] was under 10%.

Work on COc1ccc(C(=O)N[C@@H]2C[C@H](C)CC[C@H]2C(C)C)cc1 yielded an IC50 [1] of 9.6 µM, an IC50 [2] of 12.8 µM and an Efficacy [3] of 9.6%. The Efficacy [5] was under 10%.

CC(C)[C@@H]1CC[C@@H](C)C[C@H]1NC(=O)c1ccc(Cl)cc1 gave an IC50 [1] of 1.6 µM, an IC50 [2] of 0.7 µM and an EC50 [6] of 4.1 µM. The Efficacy [3] was 53.8%, the EC50 [4] was 40.2 µM and the Efficacy [5] was 223%.

For CC(C)[C@@H]1CC[C@@H](C)C[C@H]1NC(=O)Oc1cccc(C(F)(F)F)c1, the IC50 [1] was 0.6 µM, the IC50 [2] was 0.3 µM and the Efficacy [3] was 7.4%. For the same compound, the EC50 [4] was 13.8 µM and the Efficacy [5] was 220%.

In the case of CC(C)[C@@H]1CC[C@@H](C)C[C@H]1NC(=O)Oc1ccc(C(F)(F)F)cc1, the IC50 [1] is reported as 0.7 µM, the IC50 [2] is reported as 0.2 µM and the Efficacy [3] is reported as 3.3%. It also gave an EC50 [4] of 3 µM and an Efficacy [5] of 88.9%.

In the case of CC(C)[C@@H]1CC[C@@H](C)C[C@H]1NC(=O)Oc1ccc(Cl)cc1, the IC50 [1] is reported as 4.1 µM, the IC50 [2] is reported as 0.8 µM and the EC50 [6] is reported as 42.8 µM. It also gave an Efficacy [3] of 15.1%, an EC50 [4] of 7.1 µM and an Efficacy [5] of 181%.

Work on CC(C)[C@@H]1CC[C@@H](C)C[C@H]1NC(=O)c1cccc(Cl)c1 yielded an IC50 [1] of 2.1 µM, an IC50 [2] of 2.8 µM and an EC50 [6] of 7.6 µM. The Efficacy [3] was 41.9% and the Efficacy [5] was under 10%.

In the case of CC(C)[C@@H]1CC[C@@H](C)C[C@H]1NC(=O)CCCCCCCc1ccccc1, the IC50 [1] is reported as 0.5 µM, the IC50 [2] is reported as 0.4 µM and the Efficacy [3] is reported as 5.5%. For the same compound, the EC50 [4] was 26.7 µM and the Efficacy [5] was 67%.

CC(C)[C@@H]1CC[C@@H](C)C[C@H]1NC(=O)Oc1cccc(Cl)c1 showed an IC50 [1] of 0.5 µM, an IC50 [2] of 1.5 µM and an EC50 [6] of 19.2 µM. For the same compound, the Efficacy [3] was 22.6%, the EC50 [4] was 30 µM and the Efficacy [5] was 309%.

Work on CC(C)[C@@H]1CC[C@@H](C)C[C@H]1NC(=O)c1ccc(C(C)(C)C)cc1 yielded an IC50 [1] of 60.8 µM, an IC50 [2] of 97.6 µM and an EC50 [6] of 0.25 µM. It also gave an Efficacy [3] of 27.4%, an EC50 [4] of 4.9 µM and an Efficacy [5] of 138%.

Cc1ccc(OC(=O)N[C@@H]2C[C@H](C)CC[C@H]2C(C)C)cc1 showed an IC50 [1] of 0.7 µM, an IC50 [2] of 1.1 µM and an Efficacy [3] of 3.4%. It also gave an EC50 [4] of 0.7 µM and an Efficacy [5] of 73.9%.

CC(C)[C@@H]1CC[C@@H](C)C[C@H]1NC(=O)Oc1cccc(C(C)(C)C)c1 was tested, and the IC50 [1] was 3.3 µM, the IC50 [2] was 5.9 µM and the EC50 [6] was 5.8 µM. For the same compound, the Efficacy [3] was 16.3%, the EC50 [4] was 36.7 µM and the Efficacy [5] was 273%.

Work on CC(C)[C@@H]1CC[C@@H](C)C[C@H]1NC(=O)Oc1ccc(C(C)(C)C)cc1 yielded an IC50 [1] of 0.08 µM, an IC50 [2] of 0.1 µM and an EC50 [6] of 18.3 µM. It also gave an Efficacy [3] of 23.8%, an EC50 [4] of 11.7 µM and an Efficacy [5] of 76%.

For COc1ccc(OC(=O)N[C@@H]2C[C@H](C)CC[C@H]2C(C)C)cc1, the IC50 [1] was 2.6 µM, the IC50 [2] was 2.2 µM and the EC50 [6] was 53.8 µM. For the same compound, the Efficacy [3] was 46.6%, the EC50 [4] was 3.2 µM and the Efficacy [5] was 135%.
